Bioassay records deposited in PubChem BioAssay by several laboratories.
Sampled rows, rich in hits. Any-hit rate of the full collection: about 4.6%.
ALR H2O2 inh: inhibitors of human ALR sulfhydryl oxidase, primary screen, biochemical, H2O2 detection, HRP-luminol luminescence, single point | AID 485317, 2010 | 290,000 compounds, 3.8% hits | inhibition, % (concentration not given with the values) | FAD-linked sulfhydryl oxidase ALR (Homo sapiens), P55789 | purified ALR, DTT oxidation;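 active = mean replicate inhibition above about 79%, with every replicate also reaching it, limit read from the data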
Arr AP2 block: inhibitors of beta-arrestin/AP2 binding, primary screen, biochemical, GPCR trafficking, flow cytometry. 340,000 compounds, 0.31% hits. AID 504490, 2011. inhibition, % at 10 µM. FITC-arrestin peptide / GST-AP2 beads; AP2 beta2 appendage carries R879A mutation;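 active = inhibition above a set limit, near 3 SD of compounds lacking own fluorescence, cut at about 54% in these data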;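 also: plate controls were DMSO wells for no effect and 5 µM unlabelled arrestin peptide for full effect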
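system = GST-tagged AP2 beta2-adaptin appendage (R879A) on 4 µm glutathione beads | reagent = FITC-labelled arrestin peptide probe, 50 nM final | schedule = compound with beads 12 min RT, then probe 1 h RT | signal = HyperCyt-sampled flow cytometry, FL1 channel, ex 488/em 535 nm | read-out = percent response from loss of bead-bound FITC fluorescence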
NALP1 yeast inh: NALP1 inflammasome inhibitors in reconstituted yeast, colorimetric, S. cerevisiae, triplicate retest. 280,000 compounds, 0.61% hits. AID 2071, 2009. S. cerevisiae NALP1/ASC/caspase-1 growth, X-gal OD620, 72 h. inhibition, % at 10 µM; in the data active = inhibition mostly above about 24%, no sharp cut-off; inactive = mostly below about 32%
DSG3 Ab inh: inhibitors of pemphigus antibody binding to DSG3, primary screen, biochemical, bead-based, flow cytometry, scFv-GFP; Desmoglein-3 (Homo sapiens), P32926; DSG3-coupled beads, scFv-anti-DSG3-GFP binding; hits give low values; binding (percent of control), % at 10 µM; 310,000 compounds, 0.48% hits; AID 588358, 2011;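 active = binding more than 3 SD below its plate's average and above zero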;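 also: hits lower antibody fragment binding to DSG3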
NLRP3 yeast inh: NALP3 inflammasome inhibitors in reconstituted yeast, primary screen, luminescence, uHTS; 330,000 compounds, 0.39% hits; Yeast reconstituted NLRP3/ASC/caspase-1, beta-gal luminescence, 24 h; AID 2825, 2010; inhibition, % at 10 µM;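 active = inhibition of 50% or more; inactive = inhibition below 50%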;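 also: plate controls were induced DMSO wells for no effect and uninduced yeast grown without galactose for full effect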
PolyA inhibitor: polyadenylation inhibitors in yeast reporter cells, primary screen, luminescence, S. cerevisiae. S. cerevisiae SKY197-pL101 polyadenylation reporter, beta-gal luminescence; efflux-impaired pdr1/pdr3 knockout yeast; score 100 = 6 SD above DMSO. activity score, % at 12 µM. 300,000 compounds, 0.02% hits. AID 1875, 2009;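 active = lowest replicate activity score at least 50, where 100 means six control SD above control mean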;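 also: yeast exposed to compound for 9 h at 30 °C; higher score means more reporter readthrough which indicates perturbed polyadenylation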
Arr AP2 CP1: inhibitors of arrestin peptide binding to AP2, confirmation, biochemical, cherry pick 1, flow cytometry beads. GST-AP2 beads, FITC arrestin peptide binding; GST-fused beta2-adaptin appendage, R879A mutant. AID 504908, 2011. shares compounds with Arr AP2 block. inhibition, % at 10 µM. 1,300 compounds, 2% hits;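 active = inhibition above a set limit, roughly 3 SD of non-fluorescent compound noise, cut at about 38% in these data; inactive = inhibition at or below that limit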;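 also: loss of bead fluorescence from 50 nM FITC arrestin peptide bound to appendage; 0% = negative control wells and 100% = excess unlabelled arrestin peptide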
GST GSH counter: GST-fluorescein capture on glutathione beads, confirmation, artefact control for arrestin-AP2 inhibitor project, biochemical, cherry pick 1, flow cytometry. shares compounds with Arr AP2 block. GST-fluorescein binding to GSH beads, fluorescence, counter-screen. inhibition, % at 10 µM. 1,300 compounds, 2% hits;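 active = inhibition above 50%, about 3 SD of the inhibition seen with non-fluorescent compounds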;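 also: fluorescein maleimide labelled GST captured on 4 micron glutathione beads; higher means more loss of bead fluorescence from quenching or blocked binding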
Starred values were filed as active, the others as inactive; / = not tested or not shown.

SMILES | ALR H2O2 inh | Arr AP2 block | NALP1 yeast inh | DSG3 Ab inh | NLRP3 yeast inh | PolyA inhibitor | Arr AP2 CP1 | GST GSH counter
CCCCc1cc(=O)oc2c(CN3CCN(C)CC3)c(O)ccc12 | 1 | 54* | 19 | 89 | -3 | 15 | -9 | -5
COc1ccc(CCNC(=O)c2ccc(F)c(S(=O)(=O)N3CCCCC3)c2)cc1 | / | / | / | 104 | / | / | / | /
CC(/C=N/Nc1nc2ccccc2[nH]1)=C\c1ccccc1 | / | 107* | 39 | 108 | 12 | -13 | 1 | 9
CCN(Cc1ccccc1)C(=O)c1cc(S(=O)(=O)N2CCOCC2)ccc1N1CCCC1 | -1 | 57* | / | 117 | -2 | -2 | -11 | -2
O=C(NCc1ccc(Cl)cc1)c1cc([N+](=O)[O-])ccc1Cl | -6 | 29 | -2 | 95 | -10 | 9 | / | /
COc1ccc(CNC(=O)[C@H](C)NC(=O)C2CC(=O)N(c3ccc4c(c3)OCO4)C2)cc1 (stereo partly specified) | -1 | 55* | 4 | 95 | 1 | 17 | 1 | 1
Nc1c(N(C(=O)Nc2ccc(Cl)c(Cl)c2)C2CCCC2)c(=O)[nH]c(=O)n1Cc1ccccc1 | -7 | 84* | -4 | 94 | -9 | -5 | 3 | -5
COc1ccc(CNC(=S)Nc2ccc3nc(N4CCN(C)CC4)cc(C)c3c2)cc1 | -17 | -6 | 1 | 108 | -7 | 3 | / | /
CCN(CC)c1ccc(C(=O)N/N=C(\C)c2cccnc2)cc1 | 25 | -1 | 21 | 113 | 1 | -4 | / | /
CNC(=O)C[C@H]1C(=O)N(c2ccc(OC)cc2)C[C@@H]1C | / | / | / | 107 | / | / | / | /
COc1ccc(S(=O)(=O)N2CCN(C)CC2)cc1NC(=O)c1ccccc1 | -2 | -6 | -6 | 111 | 13 | 1 | -3 | -7
O=C(COc1ccccc1Cl)N(Cc1cccs1)C1CCS(=O)(=O)C1 (stereo unspecified) | -2 | 58* | -14 | 107 | -15 | -16 | 19 | -7
COC(=O)C1CC(C(=O)OC)C2C(C(=O)OC)CC(C(=O)OC)C12 (stereo unspecified) | / | 43 | / | 94 | / | / | / | /
CC(C)CCn1c(COc2ccccc2)nn(CCC#N)c1=S | -2 | 26 | -8 | 105 | 13 | -2 | / | /
CC(=O)N1N=C(c2ccc(Br)cc2)CC1c1cn(C)c2ccccc12 (stereo unspecified) | -16 | 55* | 42 | 96 | 23 | -26 | -6 | /
COc1ccc(-c2cc(C(F)(F)F)n3nc(C(=O)NCc4ccco4)cc3n2)cc1 | 0 | 2 | 11 | 101 | 18 | 4 | / | /
CC(C)(C)c1cc(C(=O)Nc2cccnc2)cc(C(=O)Nc2cccnc2)c1 | -19 | 61* | 10 | 112 | 20 | -10 | 4 | 0
C[C@@H]1CN([C@@H](C)CO)C(=O)c2ccccc2-c2ccccc2CO[C@@H]1CN(C)S(=O)(=O)c1ccc(C(F)(F)F)cc1 | / | / | / | 104 | / | / | / | /
Cc1ccccc1C(=O)Nc1c(C(=O)N(CCN(C)C)Cc2ccco2)oc2ccccc12 | -13 | 58* | 16 | 106 | -2 | -3 | -6 | 2
COc1ccc(S(=O)(=O)N2CCOCC2)cc1NC(=O)c1ccc(=O)[nH]c1 | / | -3 | / | 102 | -10 | / | -8 | -1
O=C(CSc1nc2cc(Cl)ccc2o1)Nc1ccc(N2CCOCC2)cc1 | / | -4 | 11 | 96 | 2 | -4 | / | /
O=C(N/N=C/c1cccc([N+](=O)[O-])c1)c1cc2ccccc2o1 | -4 | 107* | 25 | 89 | -6 | 15 | 2 | -1
